Laboratory results taken from ChEMBL document CHEMBL4513216, “Probing the Open Global Health Chemical Diversity Library for Multistage-Active Starting Points for Next-Generation Antimalarials” (ACS Infect Dis, 2020).

Assay: Toxicity liver stage against HepG2, at 10uM
Format: cell-based
Set-up: test concentration 10 uM, cell line HepG2-A16-CD81EGFP
Conditions: human, HepG2-A16-CD81EGFP cells; read-out: INHIBITION
In short: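 Uninfected HepG2-A16-CD81EGFP cells, 3 × 10^3 per well, 1536-well, plated on prespotted compound at 10 μM final, parasite-free screening media added to match infected plates; puromycin 10 μM positive, DMSO 0.5% negative; run in parallel with 48 h PbLuc assay at 37 °C, 5% CO2; viability by CellTiter-Glo luminescence, normalized to controls.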

| SMILES | cytotoxicity at 10 µM |
| --- | --- |
| CCN(CC)C1(Cc2cc(COC)on2)COC1 | -2.45% |
| Cc1nc(-c2ccc(S(=O)(=O)N3CCCCC3)cc2)co1 | -2.5% |
| COCCn1cc(CC(=O)Nc2nc[nH]n2)c2ccccc21 | -0.145% |
| COC1(CNC(=O)c2ccsc2)CCSC1 (stereo unspecified) | -3.09% |
| Cc1cc(C(=O)N2CC[C@@H]3CN(CCC(C)C)S(=O)(=O)[C@@H]3CC2)no1 | 1.58% |
| CN(C)CCOCC1CN(C(=O)c2cscn2)Cc2ccnn2C1 (stereo unspecified) | 3.65% |
| O=C(NCC1CC1)C1CN(C(=O)c2ccnnc2)CC12CCOCC2 (stereo unspecified) | 8.21% |
| Cn1cc(NC(=O)Cn2cc(-c3ccccc3)ncc2=O)cn1 | -3.43% |
| CCCn1cc(CN2CCOCC2c2[nH]ncc2C)cn1 (stereo unspecified) | 0.325% |
| CC(C)N1CC(C(=O)NCc2ccc(S(=O)(=O)N(C)C)cc2)CC1=O (stereo unspecified) | 4.44% |
| CCN(CC)c1ncc2c(O)nc(C3CCNCC3)cc2n1 | 14.7% |
| COc1ccccc1NC(=O)C1(c2ccccc2)CCOCC1 | 7.59% |
| COCC(=O)N1CCN(C)C(=O)C(Cc2ccc(-c3cccs3)cc2)C1 (stereo unspecified) | 1.74% |
| CC(=O)N1Cc2ccccc2OC2(CCN(C(=O)C3CCOC3)CC2)C1 (stereo unspecified) | 0.146% |
| O=C(Cc1cccc(O)c1)N1CCCC(O)(CN2CCOCC2)CC1 (stereo unspecified) | -3.28% |
| O=C(Cc1ccc(F)c(F)c1)NC1COc2ccccc2C1=O (stereo unspecified) | 4.61% |
| CC(C)(C)c1cc(NC(=O)CN(Cc2ccco2)Cc2cccs2)on1 | 11.2% |
| COc1ccc(COCC(O)CSc2ccc(NC(C)=O)cc2)cc1 (stereo unspecified) | 8.22% |
| Cc1cc(C)n(CCCNC(=O)C2CCCO2)n1 (stereo unspecified) | -11.5% |
| CCOCCN1CCN(CC(=O)NC2(C#N)CCCC2)CC1CC (stereo unspecified) | 7.73% |
| CC(NC(N)=O)C(=O)NCc1cc(Br)ccc1F (stereo unspecified) | -3.02% |
| COc1ccccc1NCC(=O)NCc1scnc1C | 5.48% |
| Cc1nc(C)c(C(=O)N2CCc3c(C)cccc32)o1 | -2.28% |

| SMILES | cytotoxicity at 10 µM |
| --- | --- |
| Cc1noc(C)c1CNC(=O)Nc1ccc(N2CCOC(C)C2)cc1 (stereo unspecified) | -2.35% |
| CCOc1cc(CNC(=O)CNC(=O)CC2CCCCC2)ccn1 | 6.81% |
| CN(C)c1ccc(C(=O)Nc2ccn(CCc3ccncc3)n2)cc1 | -4.59% |
| CC(C)c1cnc(CN2CCCC(c3ccn[nH]3)C2)o1 (stereo unspecified) | -4.01% |
| CN(C(=O)c1ccc(Cl)c(S(C)(=O)=O)c1)c1ccccc1 | -1.47% |
| COCCn1cc(C(=O)N2CCCC2c2cnn(C)c2)ccc1=O (stereo unspecified) | 5.92% |
| CCCc1nnc(NC(=O)NC2CCOc3ccccc32)s1 (stereo unspecified) | 3.72% |
| COc1ccc(NC(=O)N(CCO)Cc2ccsc2)c(OC)c1 | 12.2% |
| COc1ccc(C(C)NC(=O)NCCc2ccc(C)nc2)c(OC)c1 (stereo unspecified) | -1.74% |
| CC(=O)N1CCC(NC(=O)Cc2csc(C(C)(C)C)n2)CC1 | -8.41% |
| NC(=O)NC(=O)CCSCc1coc(-c2cccc(Cl)c2)n1 | -1.23% |
| Cc1ccc2c(c1)C(NCc1nccn1Cc1ccccc1)CCCO2 (stereo unspecified) | 1.26% |
| Cc1nc(CNC(C(=O)N2CCOCC2)C(C)C)oc1C (stereo unspecified) | -4.34% |
| O=C(Nc1ccc(=O)n(Cc2ccccc2Cl)c1)C1CC1 | -6.57% |
| CCCOc1ccc(Cl)cc1C(=O)N1CCC(n2cncn2)CC1 | 2.93% |
| CC(Cn1cccn1)NC(=O)NCCN1CCCCCC1=O (stereo unspecified) | 12.3% |
| CCC(C)(NCc1nnc(C(C)(C)C)o1)c1nccs1 (stereo unspecified) | 19.2% |
| c1ccc(C2CN(CCc3ccncc3)CCO2)cc1 (stereo unspecified) | -8.85% |
| Cc1csc(C(C)(C)NCC(=O)N2CCCC(C(F)(F)F)C2)n1 (stereo unspecified) | 6.32% |
| Cc1c(C(C)NC(=O)Nc2ccc(F)c(F)c2)cnn1C (stereo unspecified) | -46.8% |
| CCO[C@@H]1CC[C@H]2[C@H]1OCCN2C(=O)CC1=CCCCC1 | 2.91% |
| Cn1cnc(-c2nc(C(=O)NC3CC3)c3ccccn23)c1 | -114% |
| Cc1cc(NC(C)c2nnn[nH]2)n2nc(C)c(C)c2n1 (stereo unspecified) | 9.4% |

| SMILES | cytotoxicity at 10 µM |
| --- | --- |
| Cn1nccc1NC(=O)c1cccc(CN2C[C@H]3CC[C@@H](C2)N3)c1 | 6.56% |
| O=C(NC1CCCC1)c1cc(Cn2cnc3ccccc32)on1 | 4.51% |
| CN(C)CCN1CC(C(=O)NCc2ccc(C#N)cc2)CC1=O (stereo unspecified) | -6.02% |
| CC(C)c1nnsc1CNC(=O)C1CCN(C(C)C)CC1 | -8.05% |
| CC1(C)CC(CN2CCC3(CCC(=O)N(C4CCC4)C3)CC2)CCO1 (stereo unspecified) | 0.986% |
| COc1nccnc1N1CCN(Cc2cccc(C)c2)C(=O)C1 | -0.408% |
| CCCc1nnc(NC2CCN(CCO)CC2)o1 | 8.35% |
| Cc1ncc(C(=O)N2CCCCC2c2nc3cc(F)ccc3[nH]2)c(O)n1 (stereo unspecified) | -0.305% |
| Cn1ccnc1C1CCCN(C(=O)c2ccc3nccnc3c2)C1 (stereo unspecified) | 19.7% |
| O=C(CCCN1CCCCC1)NC(C(=O)O)c1ccc(Cl)cc1 (stereo unspecified) | -2.33% |
| CC1(c2ccccc2)CCCN(Cc2nnc(-c3cccnc3)o2)C1 (stereo unspecified) | -6.64% |
| CN(C(=O)CSc1ccccn1)C1CCCN(CCc2ccccc2)C1 (stereo unspecified) | -4.46% |
| Clc1cc(N2CCN(C3CCOCC3)CC2)nc2[nH]ccc12 | -3.96% |
| COCc1ccc(C(=O)N2CCCN(c3ccc(F)cc3)CC2)s1 | -8.92% |
| CCN(Cc1ccccc1)C(=O)CCN1C[C@@H](C(=O)O)[C@H](C2CC2)C1 | 6.94% |
| CN(C)c1nc2c(c(NCc3nnc4n3CCCCC4)n1)CCNC2 | -1.37% |
| O=C(O)c1cccnc1CN1CCCCC1CCc1cccs1 (stereo unspecified) | 5.23% |
| Cc1oc(-c2ccc(F)cc2)nc1CN1CCOCS1(=O)=O | 4.57% |
| Cc1nn(C)c(C)c1C1COCCN1C(=O)CCc1ccccc1 (stereo unspecified) | -0.284% |
| COCCc1noc(CN2CCCC2c2c(C)nn(C)c2Cl)n1 (stereo unspecified) | -7.71% |
| COc1ccc(-n2ccc(C(=O)NCCn3ccnc3)n2)cc1 | -7.2% |
| Cc1nccn1-c1cc(CNC(=O)CCS(=O)(=O)C2CCCC2)ccn1 | -1.71% |
| CCc1cnc(CN(C(C)=O)C2CCN(CC3(O)CCCCC3)C2)o1 (stereo unspecified) | 0.195% |

| SMILES | cytotoxicity at 10 µM |
| --- | --- |
| COCCN1CCC(CNC(=O)C2(c3ccccc3)CCOCC2)C1 (stereo unspecified) | -5.87% |
| Cc1cnn(CCC(=O)NC2CCc3nc(C)cn3C2)c1 (stereo unspecified) | 0.132% |
| CC(C#N)CN(C)Cc1nc2c(cnn2C)c(=O)[nH]1 (stereo unspecified) | -6.45% |
| Cn1cc(NC(=O)N2CCC2c2ccccc2)ccc1=O (stereo unspecified) | -9.57% |
| CCc1nc(CNCC2CCCN2c2cccnn2)cs1 (stereo unspecified) | -7.69% |
| CCc1noc(CN2CCC(C(=O)Nc3cnn(CC)c3)CC2)n1 | 3.43% |
| Cc1cnn(CCC(=O)N2CCN(c3ccc(C#N)cn3)CC2)c1 | -0.417% |
| CCOc1ncccc1NC(=O)NC1CCN(C(C)=O)CC1 | -6.47% |
| Cc1cc(C(=O)N2CCCC(n3cccn3)C2)c(C)n1C1CC1 (stereo unspecified) | -16.7% |
| CC(C)CCC(=O)NCCc1ccn(-c2ccccc2)n1 | -14.6% |
| Cc1ccccc1CN1CCN(C(C)c2nc(C3CC3)no2)CC1 (stereo unspecified) | -22.2% |
| CN(Cc1cnn(C)c1)CC1CCCN1c1cccnn1 (stereo unspecified) | -1.07% |
| Cc1cnn(CC2CCCCN2C(=O)c2ccc3[nH]cnc3c2)c1 (stereo unspecified) | -9.75% |
| CCc1nnc2n1CCN(CC(=O)Nc1cc(C)on1)C2 | 5.18% |
| Cc1ccc(OCC(=O)NS(=O)(=O)c2c(C)noc2C)cc1C | -1.96% |
| Cc1cc(C)c(CNC(=O)N(C)CC2CCCCO2)c(=O)[nH]1 (stereo unspecified) | -8.93% |
| COC1CCN(C(=O)Cc2csc(-c3ncccn3)n2)CC1 | -12.6% |
| COc1cccc(C2CCCN2Cc2nc3c(cnn3C)c(=O)[nH]2)c1 (stereo unspecified) | -4.35% |
| COc1c(C)cnc(CN2CCCCC2Cn2nc(C)nc2C)c1C (stereo unspecified) | -0.627% |
| CNC(=O)CS(=O)(=O)Cc1cc(Cl)c2c(c1)OCCCO2 | -5.61% |
| Cc1cnc(CN(C)C2CCN(Cc3nc4ccccc4n3C)C2)o1 (stereo unspecified) | 2.57% |
| Cc1cc(OCC(=O)N2CCCC(c3noc(C)n3)C2)no1 (stereo unspecified) | -0.0722% |
| CC(Cn1cccn1)NC(=O)Cc1cccs1 (stereo unspecified) | 4.93% |

| SMILES | cytotoxicity at 10 µM |
| --- | --- |
| CCN1CCC(NC(=O)CN2CCCC2Cn2cncn2)CC1 (stereo unspecified) | 6.54% |
| Cc1nc2c(c(C)c1CC(=O)NCc1cccc(C#N)c1)c(=O)[nH]n2C | -0.722% |
| Cn1cnnc1C1CCCN(C(=O)c2cnc3ccccc3n2)C1 (stereo unspecified) | 0.577% |
| Cc1ccc(-c2cc(C3CCNCC3)nc(C)n2)cc1 | 9.63% |
| CCn1ccc2ccnc(CC3CN(C(=O)Cn4ccnc4C)C3)c21 | -5.87% |
| N#Cc1cnc2ccccc2c1N1CCN(CCC(=O)O)CC1 | -1.28% |
| c1cc2c(cc1CN1CC[C@H]3[C@H]1CCN3CC1CC1)OCO2 | 1.67% |
| Cc1nc(CNCC2Cn3nncc3CO2)cs1 (stereo unspecified) | -93.2% |
| O=C([C@@H]1CC[C@@H]2[C@@H](CCN2c2ccncn2)O1)N1CCCCO1 | 3.13% |
| COCc1cncc2c1CCN(C(=O)c1ccc(C#N)cc1)C2 | -106% |
| Cn1cccc1C(=O)N1C[C@H]2CN(Cc3cccc(F)c3)C[C@H]2C1 | -1.1% |
| O=C(NCC1CC1)C1CCC2(CCN(C(=O)c3cccnc3)CC2)O1 (stereo unspecified) | 3.59% |
| CN1CC[C@@H]2OC[C@H](C(=O)N(C)Cc3ccccn3)C[C@@H]2C1 | -98% |
| CC[C@@H]1N(Cc2ccco2)CCC[C@]12CCC(=O)N2C | -0.00736% |
| Cc1ccc(CN2CCc3[nH]nc(C(=O)N(C)C)c3C2)o1 | 0.081% |
| CC(C)NC(=O)N1CCN(CCn2cccn2)c2ncccc2C1 | -100% |
| Cc1ccc(CN2CC[C@H]3OCC[C@@H](C(=O)NCC4CC4)[C@@H]3C2)s1 | -0.53% |
| O=C(c1cc(C2CC2)no1)N1C[C@@H]2CC[C@H]1CN(Cc1ccccn1)C2 | 2.21% |
| CCCn1nccc1NC(=O)CN1CCc2c(nc(C3CC3)n2C)C1 | 3.58% |
